The IC50 is the concentration that inhibits the measured activity by half.

The values that follow come from ChEMBL document CHEMBL3085730, “Skeletal hybridization and PfRIO-2 kinase modeling for synthesis of α-pyrone analogs as anti-malarial agent” (Eur J Med Chem, 2013).

The source made the active and inactive calls. The rule behind the calls is not given here.

The subject of experiment [1] is Plasmodium falciparum. Description: Antimalarial activity against ring-stage Plasmodium falciparum 3D7 assessed as schizonticidal activity after 42 hrs. Particulars: 3D7, 42 h. Format: functional, organism-based. The procedure, abridged: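 Ring-stage P. falciparum 3D7-parasitised cells exposed to compound for 42 h. Blood smears scored for maturation of rings into trophozoites and schizonts. IC50 derived from schizont inhibition by regression analysis.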

For experiment [2], the system named is Plasmodium falciparum. Nature of the experiment: Antimalarial activity against Plasmodium falciparum 3D7 assessed as lipid peroxidation after 48 hrs by spectrophotometry relative to untreated control. Format: functional. The procedure, abridged:
(§1)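 Parasite cultures treated with a sub-lethal concentration of compound. Intracellular ROS measured with the fluorescent probe 2',7'-dichlorofluorescein diacetate. Lipid peroxidation measured by a previously described method. Each index expressed as fold change ± SD versus untreated culture.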

Experiment [3] has as its system Plasmodium falciparum. Nature of the experiment: Antimalarial activity against Plasmodium falciparum 3D7 assessed as intracellular ROS generation relative to untreated control. Format: functional. Put shortly: as §1
Experiment [4] concerns Plasmodium falciparum. Nature of the experiment: Parasitocidal activity against ring-stage Plasmodium falciparum 3D7 assessed as minimum killing concentration incubated for 42 hrs followed by compound washout measured 72 hrs post infection in hematocrit. Format: functional. Put shortly:
(§2)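 After drug exposure, compound removed and cultures washed 3 times with Albumax II-free RPMI-1640. Cultures then incubated a further 72 h in complete medium with fresh hematocrit. RBCs containing viable parasite counted on thin smear to class inhibition as parasitostatic or parasitocidal.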

For experiment [5], the system named is Plasmodium falciparum. Nature of the experiment: Parasitostatic activity against ring-stage Plasmodium falciparum 3D7 assessed as minimum killing concentration incubated for 42 hrs followed by compound washout measured 72 hrs post infection in hematocrit. Format: functional, organism-based. Put shortly: as §2

For `O=C(Nc1ccc(Br)cc1)c1c(N2CCCCC2)cc(-c2ccccc2)oc1=O`, the IC50 in the experiment with Plasmodium falciparum [1] stood at 337 nM. The “fold change (FC)” value with Plasmodium falciparum [2] was 4.49; in the experiment with Plasmodium falciparum [3], 1.87. For the same compound, the Activity in the experiment on Plasmodium falciparum [4] was 0.21 µM.
As to `O=C(Nc1ccc(O)cc1)c1c(N2CCCCC2)cc(-c2ccccc2)oc1=O`, the IC50 with Plasmodium falciparum [1] worked out at 765 nM. Further, the entries for the “fold change (FC)” value in the experiment on Plasmodium falciparum [2] and in the experiment on Plasmodium falciparum [3] were 9.03 and 1.2, respectively. Moreover, in the experiment with Plasmodium falciparum [4], the Activity turned out to be 1.99 µM.
With `Cc1ccc(NC(=O)c2c(O)cc(-c3ccccc3)oc2=O)cc1`, in the experiment with Plasmodium falciparum [1], the half-maximal inhibitory concentration (IC50) was found to be 1420 nM. Further, the Activity with Plasmodium falciparum [4] stood at 38.9 µM.
With `COc1ccc(-c2cc(N3CCN(C)CC3)c(C(=O)Nc3ccc(O)cc3)c(=O)o2)cc1`, the IC50 with Plasmodium falciparum [1] was determined as 1570 nM. Also, the “fold change (FC)” value in the experiment with Plasmodium falciparum [2] amounted to 4.88; with Plasmodium falciparum [3], 1.99. The result in the experiment on Plasmodium falciparum [5] was inactive.
As for `Cc1ccc(NC(=O)c2c(N3CCCCC3)cc(-c3ccccc3)oc2=O)cc1`, the IC50 with Plasmodium falciparum [1] came out at 859 nM. Moreover, the “fold change (FC)” value was 11.03 in the experiment on Plasmodium falciparum [2] and 1.66 with Plasmodium falciparum [3]. Also, the Activity in the experiment on Plasmodium falciparum [4] was determined as 1 µM.
As to `O=C(Nc1ccc(F)cc1)c1c(O)cc(-c2ccccc2)oc1=O`, the IC50 in the experiment on Plasmodium falciparum [1] amounted to 900 nM. Moreover, the Activity in the experiment on Plasmodium falciparum [4] was found to be 2.39 µM.
Consider `O=C(Nc1ccc(Br)cc1)c1c(O)cc(-c2ccccc2)oc1=O`, for which, in the experiment on Plasmodium falciparum [1], the IC50 was found to be 750 nM. In the experiment on Plasmodium falciparum [4], the Activity turned out to be 3.9 µM.
